Test results reported in ChEMBL document CHEMBL1148671, “Synthesis and antibacterial activity of C12 des-methyl ketolides” (2006).
≈ marks a conversion by molar mass, not a printed value.

What was measured:
Format in all cases: functional
Streptococcus pneumoniae [1] = test: Antibacterial activity against Streptococcus pneumoniae 280-962 by broth microdilution method
In short: (§1)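 In vitro activity was read as the minimum inhibitory concentration (MIC) by broth microdilution and reported in μg/mL. The S. pneumoniae panel included erythromycin-resistant strains carrying mef or erm genes. Telithromycin and clarithromycin were run as comparators in every assay.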

Enterococcus faecalis [2] = test: Antibacterial activity against Enterococcus faecalis bc11148-2 by broth microdilution method; in short: as §1
Staphylococcus aureus [3] = test: Antibacterial activity against Staphylococcus aureus 33591 by broth microdilution method; in short: as §1
Staphylococcus aureus [4] = test: Antibacterial activity against Staphylococcus aureus 29213 by broth microdilution method; settings: ATCC29213; in short: as §1
Streptococcus pneumoniae [5] = test: Antibacterial activity against Streptococcus pneumoniae 49619 by broth microdilution method; in short: as §1
Streptococcus pneumoniae [6] = test: Antibacterial activity against Streptococcus pneumoniae 297-749 by broth microdilution method; in short: as §1
[7] = test system: Staphylococcus epidermidis; test: Antibacterial activity against Staphylococcus epidermidis 14990 by broth microdilution method; in short: as §1
Haemophilus influenzae [8] = test: Antibacterial activity against Haemophilus influenzae 49247 by broth microdilution method; in short: as §1
[9] = test system: Staphylococcus epidermidis; test: Antibacterial activity against Staphylococcus epidermidis f50654 by broth microdilution method; in short: as §1
Streptococcus pneumoniae [10] = test: Antibacterial activity against erythromycin-resistant Streptococcus pneumoniae mef 5654 by broth microdilution method
Streptococcus pneumoniae [11] = test: Antibacterial activity against erythromycin-resistant Streptococcus pneumoniae erm 6849 by broth microdilution method
Streptococcus pneumoniae [12] = test: Antibacterial activity against erythromycin-resistant Streptococcus pneumoniae mef S 3427 by broth microdilution method
Haemophilus influenzae [13] = test: Antibacterial activity against Haemophilus influenzae 2762 by broth microdilution method; in short: as §1
Streptococcus pyogenes = test: Antibacterial activity against Streptococcus pyogenes 8668 by broth microdilution method; in short: as §1
Enterococcus faecalis [14] = test: Antibacterial activity against Enterococcus faecalis 29212 by broth microdilution method; in short: as §1

Structure (SMILES)	MIC (Streptococcus pneumoniae [1])	MIC (Enterococcus faecalis [2])	MIC (Staphylococcus aureus [3])	MIC (Staphylococcus aureus [4])	MIC (Streptococcus pneumoniae [5])	MIC (Streptococcus pneumoniae [6])	MIC [7]	MIC (Haemophilus influenzae [8])	MIC [9]	MIC (Streptococcus pneumoniae [10])	MIC (Streptococcus pneumoniae [11])	MIC (Streptococcus pneumoniae [12])	MIC (Haemophilus influenzae [13])	MIC (Streptococcus pyogenes)	MIC (Enterococcus faecalis [14])
CC[C@H]1OC(=O)[C@H](C)C(=O)[C@H](C)[C@@H](O[C@@H]2O[C@H](C)C[C@H](N(C)C)[C@H]2O)[C@](C)(OC)C[C@@H](C)C(=O)[C@H](C)[C@@H]2[C@@H]1OC(=O)N2CCCCn1cnc(-c2ccc(Cl)nc2)c1	≤ 0.05 µg/mL	0.4 µg/mL (≈ 0.481 µM)	> 50 µg/mL	0.2 µg/mL (≈ 0.24 µM)	≤ 0.05 µg/mL	≤ 0.05 µg/mL	0.1 µg/mL (≈ 0.12 µM)	6.25 µg/mL (≈ 7.51 µM)	0.2 µg/mL (≈ 0.24 µM)	0.78 µg/mL (≈ 0.937 µM)	0.4 µg/mL (≈ 0.481 µM)	0.1 µg/mL (≈ 0.12 µM)	1.56 µg/mL (≈ 1.87 µM)	≤ 0.05 µg/mL	≤ 0.05 µg/mL
CC[C@H]1OC(=O)[C@H](C)C(=O)[C@H](C)[C@@H](O[C@@H]2O[C@H](C)C[C@H](N(C)C)[C@H]2O)[C@](C)(OC)C[C@@H](C)C(=O)[C@H](C)[C@@H]2[C@@H]1OC(=O)N2CCCCn1cnc(-c2ccc(C)nc2)c1	≤ 0.05 µg/mL	3.13 µg/mL (≈ 3.85 µM)	> 50 µg/mL	0.2 µg/mL (≈ 0.246 µM)	≤ 0.05 µg/mL	≤ 0.05 µg/mL	0.2 µg/mL (≈ 0.246 µM)	3.13 µg/mL (≈ 3.85 µM)	0.2 µg/mL (≈ 0.246 µM)	1.56 µg/mL (≈ 1.92 µM)	50 µg/mL (≈ 61.6 µM)	0.4 µg/mL (≈ 0.493 µM)	1.56 µg/mL (≈ 1.92 µM)	≤ 0.05 µg/mL	0.1 µg/mL (≈ 0.123 µM)
CC[C@H]1OC(=O)[C@H](C)C(=O)[C@H](C)[C@@H](O[C@@H]2O[C@H](C)C[C@H](N(C)C)[C@H]2O)[C@](C)(OC)C[C@@H](C)C(=O)[C@H](C)[C@@H]2[C@@H]1OC(=O)N2CCCCn1cnc(-c2ccc(F)nc2)c1	0.2 µg/mL (≈ 0.245 µM)	25 µg/mL (≈ 30.6 µM)	> 50 µg/mL	0.2 µg/mL (≈ 0.245 µM)	≤ 0.05 µg/mL	≤ 0.05 µg/mL	0.2 µg/mL (≈ 0.245 µM)	3.13 µg/mL (≈ 3.84 µM)	0.78 µg/mL (≈ 0.956 µM)	0.78 µg/mL (≈ 0.956 µM)	12.5 µg/mL (≈ 15.3 µM)	0.78 µg/mL (≈ 0.956 µM)	0.78 µg/mL (≈ 0.956 µM)	≤ 0.05 µg/mL	≤ 0.05 µg/mL
CC[C@H]1OC(=O)[C@H](C)C(=O)[C@H](C)[C@@H](O[C@@H]2O[C@H](C)C[C@H](N(C)C)[C@H]2O)[C@](C)(OC)C[C@@H](C)C(=O)[C@H](C)[C@@H]2[C@@H]1OC(=O)N2CCCC(C)(C)n1cnc(-c2cccnc2)c1	≤ 0.05 µg/mL	1.56 µg/mL (≈ 1.89 µM)	> 50 µg/mL	0.2 µg/mL (≈ 0.242 µM)	≤ 0.05 µg/mL	≤ 0.05 µg/mL	0.1 µg/mL (≈ 0.121 µM)	3.13 µg/mL (≈ 3.79 µM)	0.1 µg/mL (≈ 0.121 µM)	1.56 µg/mL (≈ 1.89 µM)	0.4 µg/mL (≈ 0.484 µM)	0.2 µg/mL (≈ 0.242 µM)	1.56 µg/mL (≈ 1.89 µM)	≤ 0.05 µg/mL	0.1 µg/mL (≈ 0.121 µM)
CC[C@H]1OC(=O)[C@H](C)C(=O)[C@H](C)[C@@H](O[C@@H]2O[C@H](C)C[C@H](N(C)C)[C@H]2O)[C@](C)(OC)C[C@@H](C)C(=O)[C@H](C)[C@@H]2[C@@H]1OC(=O)N2CCCCn1cnc(-c2cccnc2)c1	≤ 0.05 µg/mL	> 50 µg/mL	> 50 µg/mL	0.2 µg/mL (≈ 0.251 µM)	≤ 0.05 µg/mL	≤ 0.05 µg/mL	0.78 µg/mL (≈ 0.977 µM)	6.25 µg/mL (≈ 7.83 µM)	0.2 µg/mL (≈ 0.251 µM)	1.56 µg/mL (≈ 1.95 µM)	0.2 µg/mL (≈ 0.251 µM)	0.2 µg/mL (≈ 0.251 µM)	0.78 µg/mL (≈ 0.977 µM)	≤ 0.05 µg/mL	0.1 µg/mL (≈ 0.125 µM)
CC[C@H]1OC(=O)[C@H](C)C(=O)[C@H](C)[C@@H](O[C@@H]2O[C@H](C)C[C@H](N(C)C)[C@H]2O)[C@](C)(OC)C[C@@H](C)C(=O)[C@H](C)[C@@H]2[C@@H]1OC(=O)N2CCCCc1ncc(-c2ccccc2)s1	≤ 0.05 µg/mL	6.25 µg/mL (≈ 7.68 µM)	> 50 µg/mL	0.78 µg/mL (≈ 0.958 µM)	≤ 0.05 µg/mL	≤ 0.05 µg/mL	0.78 µg/mL (≈ 0.958 µM)	12.5 µg/mL (≈ 15.4 µM)	0.4 µg/mL (≈ 0.491 µM)	1.56 µg/mL (≈ 1.92 µM)	25 µg/mL (≈ 30.7 µM)	0.1 µg/mL (≈ 0.123 µM)	3.13 µg/mL (≈ 3.84 µM)	0.2 µg/mL (≈ 0.246 µM)	0.4 µg/mL (≈ 0.491 µM)
CC[C@H]1OC(=O)[C@H](C)C(=O)[C@H](C)[C@@H](O[C@@H]2O[C@H](C)C[C@H](N(C)C)[C@H]2O)[C@](C)(OC)C[C@@H](C)C(=O)[C@H](C)[C@@H]2[C@@H]1OC(=O)N2CCCCc1ccc(-c2cccnc2)s1	≤ 0.05 µg/mL	25 µg/mL (≈ 30.7 µM)	50 µg/mL (≈ 61.4 µM)	0.2 µg/mL (≈ 0.246 µM)	≤ 0.05 µg/mL	≤ 0.05 µg/mL	0.2 µg/mL (≈ 0.246 µM)	12.5 µg/mL (≈ 15.4 µM)	0.1 µg/mL (≈ 0.123 µM)	0.4 µg/mL (≈ 0.491 µM)	6.25 µg/mL (≈ 7.68 µM)	0.1 µg/mL (≈ 0.123 µM)	3.13 µg/mL (≈ 3.84 µM)	≤ 0.05 µg/mL	≤ 0.05 µg/mL
CC[C@H]1OC(=O)[C@H](C)C(=O)[C@H](C)[C@@H](O[C@@H]2O[C@H](C)C[C@H](N(C)C)[C@H]2O)[C@](C)(OC)C[C@@H](C)C(=O)[C@H](C)[C@@H]2[C@@H]1OC(=O)N2CCCC(C)(C)n1cnc2ncccc21	≤ 0.05 µg/mL	1.56 µg/mL (≈ 1.95 µM)	> 50 µg/mL	0.2 µg/mL (≈ 0.25 µM)	≤ 0.05 µg/mL	≤ 0.05 µg/mL	0.1 µg/mL (≈ 0.125 µM)	6.25 µg/mL (≈ 7.81 µM)	0.1 µg/mL (≈ 0.125 µM)	1.56 µg/mL (≈ 1.95 µM)	6.25 µg/mL (≈ 7.81 µM)	0.2 µg/mL (≈ 0.25 µM)	1.56 µg/mL (≈ 1.95 µM)	≤ 0.05 µg/mL	≤ 0.05 µg/mL
CC[C@H]1OC(=O)[C@H](C)C(=O)[C@H](C)[C@@H](O[C@@H]2O[C@H](C)C[C@H](N(C)C)[C@H]2O)[C@](C)(OC)C[C@@H](C)C(=O)[C@H](C)[C@@H]2[C@@H]1OC(=O)N2CCCCn1cnc(-c2ccc(OC)nc2)c1	≤ 0.05 µg/mL	6.25 µg/mL (≈ 7.55 µM)	> 50 µg/mL	0.2 µg/mL (≈ 0.242 µM)	≤ 0.05 µg/mL	≤ 0.05 µg/mL	0.1 µg/mL (≈ 0.121 µM)	6.25 µg/mL (≈ 7.55 µM)	0.2 µg/mL (≈ 0.242 µM)	0.78 µg/mL (≈ 0.942 µM)	50 µg/mL (≈ 60.4 µM)	0.1 µg/mL (≈ 0.121 µM)	1.56 µg/mL (≈ 1.88 µM)	≤ 0.05 µg/mL	≤ 0.05 µg/mL
CC[C@H]1OC(=O)[C@H](C)C(=O)[C@H](C)[C@@H](O[C@@H]2O[C@H](C)C[C@H](N(C)C)[C@H]2O)[C@](C)(OC)C[C@@H](C)C(=O)[C@H](C)[C@@H]2[C@@H]1OC(=O)N2CCCCc1cnc2ccccc2c1	≤ 0.05 µg/mL	12.5 µg/mL (≈ 16 µM)	> 50 µg/mL	0.4 µg/mL (≈ 0.512 µM)	≤ 0.05 µg/mL	≤ 0.05 µg/mL	0.2 µg/mL (≈ 0.256 µM)	6.25 µg/mL (≈ 7.99 µM)	0.4 µg/mL (≈ 0.512 µM)	0.2 µg/mL (≈ 0.256 µM)	0.4 µg/mL (≈ 0.512 µM)	0.1 µg/mL (≈ 0.128 µM)	1.56 µg/mL (≈ 1.99 µM)	≤ 0.05 µg/mL	0.1 µg/mL (≈ 0.128 µM)
